Screens as filed in PubChem.
CYP2C9 inh: inhibitors of human CYP2C9; P11712; CYP2C9 Supersomes, luciferin-H conversion, luminescence; inhibition, % at 5 µM; actives 20% (n = 96,000);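 active = blocking of liver enzyme CYP2C9 beyond about 50% at 5 µM, limit read from the data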
CYP2C19 activ: increases human CYP2C19 enzyme activity; 96,000 tested, under 10 active; P33261; recombinant CYP2C19, luciferin-H EGE luminescence; stronger effect = higher value; 0 = fully inhibited enzyme, 1 = untreated enzyme; activation factor at 5 µM; AID 1025;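 active = activation factor of at least 2 at 5 µM in the primary screen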
Target sequence (P33261 whole entry, looked up): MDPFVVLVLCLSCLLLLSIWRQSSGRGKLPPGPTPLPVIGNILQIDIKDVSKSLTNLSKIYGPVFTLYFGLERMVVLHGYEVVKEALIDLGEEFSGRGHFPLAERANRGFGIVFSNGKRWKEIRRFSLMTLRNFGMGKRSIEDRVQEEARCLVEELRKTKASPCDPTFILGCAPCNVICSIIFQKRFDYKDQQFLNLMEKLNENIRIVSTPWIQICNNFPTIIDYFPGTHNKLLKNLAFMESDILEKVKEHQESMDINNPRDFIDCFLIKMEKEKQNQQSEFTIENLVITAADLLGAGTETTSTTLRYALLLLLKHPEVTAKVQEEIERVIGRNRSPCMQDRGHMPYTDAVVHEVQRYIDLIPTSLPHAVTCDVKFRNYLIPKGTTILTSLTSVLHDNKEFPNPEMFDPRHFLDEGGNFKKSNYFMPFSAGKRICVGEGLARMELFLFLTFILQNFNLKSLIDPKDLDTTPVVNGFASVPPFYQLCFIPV
CYP2C9 act: CYP2C9 (human) activation; AID 1024; actives 1.4% (n = 96,000); P11712; activation factor at 5 µM; recombinant CYP2C9, luciferin-H conversion, luminescence; stronger effect = higher value; factor 1 = untreated enzyme, 0 = blocked;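 active = activation factor of 2 or more for CYP2C9 at a 5 µM dose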
Rev-RRE block: disrupts HIV-1 Rev binding to RRE RNA | actives 0.79% (n = 97,000) | inhibition, % at 8 µM | Rev peptide-RRE RNA binding, FRET;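 active = inhibition above the screen-wide mean plus 3 SD, cut at about 35% in these data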
Target sequence (P05866 whole entry, looked up): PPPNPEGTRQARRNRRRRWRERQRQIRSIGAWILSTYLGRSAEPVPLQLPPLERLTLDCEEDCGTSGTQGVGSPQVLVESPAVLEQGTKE
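Assay system: labelled RRE RNA duplex and labelled Rev peptide / Medium: HEPES pH 7.5 salt buffer with EDTA / Reagent: labelled Rev peptide / Schedule: 5 + 15 min at 25 °C / Signal: FRET, excitation 480 nm, emission 540 nm donor and 671 nm acceptor / Benchmarks: DMSO and neomycin B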
Cav32 inh: human Cav3.2 channel inhibition, primary screen | O95180 | Cav3.2-expressing cells, Fluo-4 calcium fluorescence FDSS; stronger effect = lower value | B-score at 10 µM | actives 4% (n = 100,000);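 active = single-dose well whose peak fluorescence ratio is a statistical outlier from its plate by either plate-standardised score or position-corrected B-score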
CYP2C19 inhib: blocks human cytochrome P450 2C19; AID 778; CYP2C19 Supersomes, luciferin-H EGE luminescence, 30 min; P33261; inhibition, % at 5 µM; actives 21% (n = 96,000);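 active = CYP2C19 inhibition above a set limit at 5 µM in the primary screen, cut at about 50% in these data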
Large screens that a line does not name were inactive. Most compounds without a hit are left out; they make up all but 27% or so of the library.

O=C(O)c1ccc(N(c2ccccc2)c2ccccc2)cc1	none (no result: CYP2C9 inh, CYP2C19 activ, CYP2C9 act, CYP2C19 inhib)
COc1ccc(C(=O)Nn2cnc3scc(-c4cccs4)c3c2=O)c(O)c1	Cav32 inh -9 (no result: CYP2C9 inh, CYP2C19 activ, CYP2C9 act, CYP2C19 inhib)
O=C(CN1CCN(S(=O)(=O)c2ccccc2)CC1)NC(=O)NCc1ccccc1	CYP2C9 inh 62
O=C1C(c2ccc(F)cc2)N(Cc2ccc3c(c2)OCO3)C(=O)CN1C1CCCCC1 (configuration not stated)	none
COc1c(N2CCNC(C)C2)c(F)cc2c(=O)c(C(=O)O)cn(C3CC3)c12 (configuration not stated)	none (no result: CYP2C9 inh, CYP2C19 activ, CYP2C9 act, Rev-RRE block, CYP2C19 inhib)
COc1cccc(NC(=O)c2oc3ccccc3c2NC(=O)c2ccc3c(c2)OCO3)c1	none
CCOCCCn1c(=O)c(NC(=O)c2ccc(OCC)cc2)c2n(c1=S)CCCCC2	none
O=C(Nc1ccc(S(=O)(=O)N2CCOCC2)cc1)C1CCCCC1	none
COc1cc(C(=O)NCc2cccc3ccccc23)ccc1OCc1ccccc1	CYP2C9 inh 69.4 (no result: Cav32 inh)
COc1cccc(CNCCc2c[nH]c3ccccc23)c1OCc1ccc(F)cc1	none
CCOC(=O)c1c(C)oc2c1c(C(c1cccnc1)N1CCN(C)CC1)c(O)c1ccccc12 (configuration not stated)	CYP2C19 inhib 63.4 (no result: Rev-RRE block, Cav32 inh)
CC1(C)Cc2ccccc2-c2nc3ccccc3c(=O)n21	none
Cc1cc(C(=O)OCC(=O)c2ccc(Br)s2)no1	CYP2C9 inh 65.7
COc1cc(OC)nc(NC(=O)CSc2nnc(-c3ccccc3)n2C2CCCCC2)n1	none (no result: CYP2C9 inh, CYP2C19 activ, CYP2C9 act, CYP2C19 inhib)
CCOC(=O)C1CCN(S(=O)(=O)c2c(C)[nH]c(=O)[nH]c2=O)CC1	none (no result: Rev-RRE block, Cav32 inh)
CCn1c(=O)c(NC(=O)c2ccccc2)c2n(c1=S)CCCCC2	CYP2C9 inh 54
CCOC(=O)c1c(C)[nH]c(C(=O)COC(=O)c2ccc(N3CCCC3=O)cc2)c1C	CYP2C9 inh 89.9
COc1ccc(N=NC2=C(O)CC(C)(C)CC2=O)c(OC)c1	Rev-RRE block 58.8 (no result: CYP2C9 inh, CYP2C19 activ, CYP2C9 act, CYP2C19 inhib)
O=C(NNc1ccc([N+](=O)[O-])cc1)C1CC2CCCC(C1)C2=O (configuration not stated)	none
Cc1ccc(SCC(=O)NC(=O)NCc2ccco2)cc1C	Cav32 inh -6.6
CNc1nnc(-c2cc3ccccc3oc2=O)s1	Rev-RRE block 52
Cc1nnc(SCC(=O)NC(C)(C)C)n1CCc1ccccc1	none (no result: CYP2C9 inh, CYP2C19 activ, CYP2C9 act, CYP2C19 inhib)
CC#CCCCC(=O)Nc1cccc(C(=O)O)c1	none
Cc1ccc(NC(=O)c2ccc(Cn3cc(Br)cn3)o2)cc1	none (no result: CYP2C9 inh, CYP2C19 activ, CYP2C9 act, CYP2C19 inhib)
COc1ccc(C(c2nnnn2C2CCCC2)N2CCN(C3CCCC3)CC2)cc1OC (configuration not stated)	none
Cc1cc(C)cc(C(=O)N2CCCCCC2)c1	none
Cc1ccccc1C(=O)OCn1nnc2ccccc2c1=O	none (no result: Rev-RRE block)
Cc1ccc(NC(=O)OCc2cn(-c3ccc(Cl)cc3)nn2)cc1	none (no result: Cav32 inh)
O=C(COC(=O)c1cccc(NC(=O)c2ccco2)c1)c1ccc(Br)cc1	CYP2C9 act 2.3
CC1(C)CN=C(N2CCN(C3=NCC(C)(C)S3)CC2)S1	none (no result: Rev-RRE block, Cav32 inh)
CCOC(=O)N1CCN(CC(=O)Nc2ccc(C)cc2)CC1	none
CCOC(=O)C1C(=O)NC(N2CCCCC2)=NC1c1ccco1 (configuration not stated)	none
O=C(CCN1CCN(c2ccccc2)CC1)Nc1nccs1	none
O=S(=O)(c1cnc[nH]1)N1CCN(c2ccccc2)CC1	CYP2C19 inhib 64
COC(=O)C1=C(C)NC(C)=C(C(=O)OC)C1c1ccccn1	CYP2C9 inh 83
C=CCOC(=O)C(C#N)c1nc2ccccc2nc1N1CCN(Cc2ccccc2)CC1 (configuration not stated)	CYP2C9 inh 64, CYP2C19 inhib 57 (no result: Rev-RRE block)
Cc1ccc(SCC2(O)CCN(S(=O)(=O)c3ccc(Cl)cc3)CC2)cc1	Cav32 inh -6.1 (no result: CYP2C9 inh, CYP2C19 activ, CYP2C9 act, CYP2C19 inhib)
CCOC(=O)c1c(C)[nH]c(N=Nc2ccccc2C)c1C	CYP2C9 inh 95.3, CYP2C19 inhib 83.4
CCN(CC)c1ccc(NC(=O)CSc2nnc(N)s2)cc1C	none
CCCC(=O)N=C1SC2CS(=O)(=O)CC2N1c1ccc(C(C)=O)cc1 (configuration not stated)	none
O=C(Cn1nc(C(F)F)cc1C(F)F)NNC(=S)Nc1ccc(Cl)cc1	CYP2C9 inh 71
COC(=O)CN(c1ccc(OC)cc1)S(=O)(=O)c1c(C)noc1C	none
O=c1oc2ccccc2c(NC(c2ccccc2)c2ccccc2)c1[N+](=O)[O-]	none (no result: CYP2C9 inh, CYP2C19 activ, CYP2C9 act, Rev-RRE block, CYP2C19 inhib)
O=C1c2ccccc2NC2(CCCCC2)N1c1ccc(O)cc1	CYP2C9 inh 56
CCCc1c(O)nc(SCC(=O)NCCc2ccc(OC)c(OC)c2)[nH]c1=O	none
C=C(c1ccc(O)cc1)c1ccc(O)cc1	CYP2C9 inh 98, CYP2C19 inhib 96
CSc1nc2ccccc2n1Cc1c(Cl)cccc1Cl	CYP2C9 inh 56.2, CYP2C19 inhib 51.7
C=C(C)Cn1c(CNC(C)=O)nc2ccccc21	none (no result: CYP2C9 inh, CYP2C19 activ, CYP2C9 act, Rev-RRE block, CYP2C19 inhib)
COCCn1ccc(O)c(Cc2ccccc2)c1=O	none
COc1ccc(NS(=O)(=O)c2ccc(N)c(C(=O)O)c2)cc1	none
CCC(C)(C)n1nnnc1CN(Cc1cccs1)Cc1cc2cc(OC)ccc2[nH]c1=O	CYP2C9 inh 59.3, CYP2C19 inhib 70.1 (no result: Rev-RRE block)
COc1ccc2c(CC(=O)N(C)CC3COc4ccccc4O3)coc2c1 (configuration not stated)	CYP2C9 inh 88, CYP2C19 inhib 99
CCC1SC2=NC(C)=C(C(=O)OC)C(c3cccs3)N2C1=O (configuration not stated)	CYP2C19 inhib 90.4
COc1ccc(C(=O)Nc2nc3ccc(S(C)(=O)=O)cc3s2)cc1	none (no result: CYP2C9 inh, CYP2C19 activ, CYP2C9 act, CYP2C19 inhib)
CCSc1nnc(Cc2cc(=O)[nH]c(=O)[nH]2)n1-c1cc(C)ccc1C	none
CN1CCN(C(=O)CN(c2cc(C(F)(F)F)ccc2Cl)S(C)(=O)=O)CC1	none (no result: Cav32 inh)
O=C(c1ccc(Cl)cc1)c1cn[nH]c1-c1ccccc1O	CYP2C9 inh 86.5, CYP2C19 inhib 95.2
CC1CCCC2(C1)NC(=S)c1c(sc3c1CCCC3)N2 (configuration not stated)	none
O=C(NCCCN1CCOCC1)c1ccc(-n2nc(C(F)(F)F)cc2-c2cccs2)cc1	CYP2C9 inh 65
c1ccc(-n2ncc3c(NCc4ccccn4)ncnc32)cc1	CYP2C9 inh 69.7
CCC1CCCCN1C(=O)CSc1nnc(-c2cccc(Cl)c2)o1 (configuration not stated)	CYP2C9 act 2.3, CYP2C19 inhib 98 (no result: Rev-RRE block)
O=C(Nc1ccc2c(c1)OCCO2)c1ccc(Cl)c(S(=O)(=O)N2CCOCC2)c1	CYP2C19 inhib 63
O=C(NCCCCCCNC(=O)c1ccc(Br)s1)c1ccc(Br)s1	none (no result: CYP2C9 inh, CYP2C19 activ, CYP2C9 act, CYP2C19 inhib)
CCc1ccccc1NC(=O)COC(=O)C1CC(=O)N(c2ccc(F)cc2)C1 (configuration not stated)	none
COc1ccccc1NC(=O)c1ccc(-c2ccccc2F)o1	none
O=C1CCNc2cc3ccccc3cc21	Rev-RRE block 44, CYP2C19 inhib 52
N#Cc1c(SCc2cccc(Cl)c2)sc(C(=O)c2ccccc2)c1N	CYP2C9 inh 89, CYP2C19 inhib 81
Cc1nc(C(=O)Nc2ccc(Cl)cc2)nn1-c1ccc([N+](=O)[O-])cc1	none
CCC(C)Sc1nc2ccccc2n1CC(=O)O (configuration not stated)	CYP2C9 inh 88.1
